{"source": "ChEMBL document CHEMBL4011638", "about": "“Semisynthetic Flavone-Derived Antimicrobials with Therapeutic Potential against Methicillin-Resistant Staphylococcus aureus (MRSA)” (J Med Chem, 2017)", "key": {"[1]": {"assay": "Cytotoxicity against human Corneal fibroblasts assessed cell viability at 30 uM after 24 hrs by Cell Titer-Glo luminescent assay", "format": "cell-based, Corneal fibroblast", "settings": "read-out: Activity", "procedure,_shortened": "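ATP luminescence viability in human corneal fibroblasts, ~10000 cells per well, duplicate wells. After 24 h exposure the plate is equilibrated 0.5 h at 22 °C before Cell Titer-Glo addition and luminescence read. 1% Triton X-100 serves as positive control, medium-treated cells as negative control. Biological replicates.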"}, "[2]": {"assay": "Cytotoxicity in human Corneal fibroblasts assessed as LDH release at 100 uM after 24 hrs", "format": "cell-based", "settings": "corneal fibroblast", "procedure,_shortened": "(§1)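 Human corneal fibroblasts are exposed to test samples for 24 h, and cytotoxicity is read as LDH leakage into the medium. Biological replicates.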"}, "[3]": {"assay": "Cytotoxicity in human Corneal fibroblasts assessed as LDH release at 80 uM after 24 hrs", "format": "cell-based", "settings": "corneal fibroblast", "procedure,_shortened": "as §1"}, "[4]": {"assay": "Ratio of HC50 for New Zealand white rabbit RBC to MIC for methicillin-sensitive Staphylococcus aureus DM4583R", "procedure,_shortened": "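HC50 measured on fresh New Zealand white rabbit RBCs, washed three times in PBS, at 4% v/v final. Cells were incubated with 2-fold serial dilutions (DMF final 0.5%) at 37 °C for 1 h, then centrifuged. Supernatant absorbance was read at 576 nm, with PBS as 0% and 2% Triton X-100 as 100% lysis. HC50 is the concentration lysing 50% of cells, divided by MIC from broth microdilution.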"}, "[5]": {"tested_on": "Staphylococcus aureus", "assay": "Antibacterial activity against Staphylococcus aureus DM4001R after 24 hrs by broth microdilution method", "format": "functional", "procedure,_shortened": "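Broth microdilution per CLSI in cation-adjusted Mueller−Hinton broth, in tubes. Compounds dissolved in H2O or DMF, then diluted in PBS to 1000 μg/mL stocks. Serial 2-fold dilutions were made, with final DMF 2.5%. Organisms were grown on TSA at 35 °C for 20 h and adjusted to ~5× 10^5 CFU/mL. Tubes were incubated at 35 °C for 24 h. MIC was the lowest concentration with no visible growth versus control. Biological replicates.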"}, "[6]": {"tested_on": "Staphylococcus aureus", "assay": "Antibacterial activity against Staphylococcus aureus ATCC 29213 infected in C57BL6 mouse keratitis model assessed as log reduction in bacterial burden at 0.5 % administered 4 times daily at 2 hrs interval for 1 day", "format": "functional", "procedure,_shortened": "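C57BL6 mice, 6–8 weeks, 20–30 g, four per group, anesthetized with ketamine/xylazine. Right cornea scratched (three 1 mm cuts), 10 μL of 6×10^8 CFU/mL S. aureus ATCC 29213 in PBS applied topically. From day 1, 0.5% drug in PBS (12 mM, pH 7.2) given 4 times at 2 h intervals. Corneas homogenized in 0.9% NaCl/0.25% BSA, diluted, plated in duplicate on TSA, 48 h at 35 °C.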"}, "[7]": {"tested_on": "Lipid bilayer", "assay": "Membrane permeabilization activity in DOPE/DOPG large unilamellar liposomes assessed as leakage of calcein at 1:8 compound to lipid ratio by fluorescence assay", "procedure,_shortened": "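Calcein-loaded 100 nm LUVs of DOPE/DOPG (3:1, w/w), made by film hydration in 80 mM calcein, 100 mM NaCl, 50 mM HEPES, 0.3 mM EDTA, pH 7.4. Liposomes 50 μM, 0.5% DMF, room temperature. Read at ex 490/em 520 nm every 2 min for 30 cycles. % leakage normalized to 0.1% Triton X-100 (100%) and 0.5% DMF (0%). Biological replicates.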"}, "[8]": {"tested_on": "Staphylococcus aureus", "assay": "Induction of plasma membrane permeability in methicillin-resistant Staphylococcus aureus DM9808R assessed as increase in fluorescence intensity at 12.5 ug/ml measured every 1 sec for 50 mins by SYTOX green dye based fluorimetric assay", "format": "functional", "procedure,_shortened": "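Exponential-phase MRSA DM9808R grown on TSA, washed twice and resuspended in PBS (10 mM, pH 7) to OD600 0.2. Cells were loaded with 0.3 μM SYTOX Green in the dark until fluorescence stabilized. Test samples were then added (final DMF 0.5%). Fluorescence at ex 504/em 523 nm was recorded every 1 s for 50 min. Biological replicates.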"}}, "note": "Active and inactive are the calls of the source. The calls are words filed in the database; no cut-off is given here.", "data": [{"smiles": "COC(=O)[C@H](CCCNC(=N)N)NC(=O)COc1cc(O)c2c(=O)c(OCC(=O)N[C@@H](CCCNC(=N)N)C(=O)OC)c(-c3ccc(OC)cc3)oc2c1CC=C(C)C", "values": [{"measurement": "viability at 24 h, 30 µM", "setting": "[1]", "result": 98.2, "unit": "%"}, {"measurement": "Activity", "setting": "[2]", "result": 23.9, "unit": "%"}, {"measurement": "Activity", "setting": "[3]", "result": 18.62, "unit": "%"}, {"measurement": "Ratio", "setting": "[4]", "result": "> 511"}, {"measurement": "MIC", "setting": "[5]", "result": 1.9, "unit": "µM"}, {"measurement": "Activity", "setting": "[6]", "result": "Active"}, {"measurement": "Activity", "setting": "[7]", "result": 53.5, "unit": "%"}, {"measurement": "Activity", "setting": "[8]", "result": "Active"}]}]}
